The record followed here is ChEMBL document CHEMBL1137481, “Discovery of platelet-type 12-human lipoxygenase selective inhibitors by high-throughput screening of structurally diverse libraries” (Bioorg Med Chem, 2007).

A word on the IC50: it is the point on the concentration scale where inhibition reaches its midpoint. Read a low IC50 as greater potency in that assay. What is called inhibition is the relative decrease from the control value, in per cent. The Ki is a dissociation constant, usually derived from enzyme kinetics or from competition with a known ligand. Lower therefore signals a stronger hold on the target.

Assay [1] deals with T1, Polyunsaturated fatty acid lipoxygenase ALOX12 (Homo sapiens, UniProt P18054).
T1 sequence (P18054 whole entry): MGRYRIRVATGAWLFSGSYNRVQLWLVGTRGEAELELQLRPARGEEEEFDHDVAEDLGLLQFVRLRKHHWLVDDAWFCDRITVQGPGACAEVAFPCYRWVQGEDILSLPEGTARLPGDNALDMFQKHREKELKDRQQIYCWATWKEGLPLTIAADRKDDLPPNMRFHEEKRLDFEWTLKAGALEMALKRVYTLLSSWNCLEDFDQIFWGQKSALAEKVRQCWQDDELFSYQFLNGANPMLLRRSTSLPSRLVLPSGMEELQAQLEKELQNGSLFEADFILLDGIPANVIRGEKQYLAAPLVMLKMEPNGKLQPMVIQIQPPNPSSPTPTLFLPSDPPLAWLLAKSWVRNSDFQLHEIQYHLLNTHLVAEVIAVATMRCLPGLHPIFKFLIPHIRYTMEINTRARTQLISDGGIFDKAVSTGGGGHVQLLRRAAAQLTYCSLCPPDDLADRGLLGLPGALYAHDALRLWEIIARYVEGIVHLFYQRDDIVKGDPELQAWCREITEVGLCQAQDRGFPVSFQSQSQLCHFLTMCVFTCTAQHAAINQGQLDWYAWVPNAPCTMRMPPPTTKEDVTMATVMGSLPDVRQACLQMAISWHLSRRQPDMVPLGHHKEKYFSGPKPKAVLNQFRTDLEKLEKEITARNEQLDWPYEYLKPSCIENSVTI
The experiment in a line: Inhibition of human 12-hLO. The procedure, abridged: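 Rate from conjugated diene formation at 234 nm, room temperature (23 °C), stirred 2 mL reactions. 12-hLO (N-terminal His6-tagged, ~40 nM) with arachidonic acid in 25 mM Hepes pH 8, 0.01% Triton X-100. 15-hLO-1 (His6-tagged, ~40 nM) with linoleic acid, 15-hLO-2 (1 µM, SF9-expressed) with arachidonic acid, both in 25 mM Hepes pH 7.5, 0.01% Triton X-100. Rates at various inhibitor concentrations fit to saturation curve for IC50.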

In assay [2] the target is T2, Polyunsaturated fatty acid lipoxygenase ALOX15 (Homo sapiens) (UniProt P16050).
T2 sequence (whole entry): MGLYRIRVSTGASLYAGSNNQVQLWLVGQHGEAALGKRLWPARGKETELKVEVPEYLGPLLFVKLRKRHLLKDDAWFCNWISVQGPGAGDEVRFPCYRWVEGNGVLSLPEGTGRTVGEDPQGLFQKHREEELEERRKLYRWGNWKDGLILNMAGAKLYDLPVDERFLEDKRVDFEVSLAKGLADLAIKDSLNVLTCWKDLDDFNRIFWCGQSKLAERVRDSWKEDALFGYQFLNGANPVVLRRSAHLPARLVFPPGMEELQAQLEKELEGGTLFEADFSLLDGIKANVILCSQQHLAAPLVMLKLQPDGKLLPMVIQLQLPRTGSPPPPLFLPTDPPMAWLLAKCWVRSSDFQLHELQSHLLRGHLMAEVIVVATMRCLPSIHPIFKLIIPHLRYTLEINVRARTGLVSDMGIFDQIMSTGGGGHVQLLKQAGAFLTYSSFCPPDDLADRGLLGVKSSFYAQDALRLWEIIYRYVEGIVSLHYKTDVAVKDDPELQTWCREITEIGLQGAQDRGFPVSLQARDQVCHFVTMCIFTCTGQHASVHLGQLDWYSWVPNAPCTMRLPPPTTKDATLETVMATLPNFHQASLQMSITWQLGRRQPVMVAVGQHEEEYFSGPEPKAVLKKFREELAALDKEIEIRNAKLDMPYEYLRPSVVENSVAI
The assay is described as follows: Inhibition of human 15-hLO1 at 40 uM by HTP assay. The procedure, abridged: (§1)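 384-well xylenol orange endpoint assay. 30 µM substrate (arachidonic acid for 12-hLO in 25 mM Hepes pH 8.0; linoleic acid for 15-hLO-1 in 25 mM HEPES pH 7.5), 0.1% Triton X-100. Inhibitor at 40 µM final from DMSO. Reactions started with ~40 nM enzyme and stopped at ~35% completion with 100 µM xylenol orange and 150 µM ferrous ammonium sulfate in 25 mM H2SO4. Read at 560 nm after 30 min dark shaking. Triplicate, normalised to no-enzyme and DMSO controls.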

Assay [3] addresses T2, Polyunsaturated fatty acid lipoxygenase ALOX15 (Homo sapiens). The experiment in a line: Inhibition of human 15-hLO1 at 10 uM by MI assay. The procedure, abridged: (§2)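 One-point manual continuous assay at 23 °C, stirred, following conjugated diene at 234 nm. 12-hLO (~40 nM, His6-tagged) with arachidonic acid in 25 mM Hepes pH 8, 0.01% Triton X-100. 15-hLO-1 (~40 nM) with linoleic acid in 25 mM Hepes pH 7.5, 0.01% Triton X-100. 10 µM inhibitor.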

Assay [4] addresses T3, Polyunsaturated fatty acid lipoxygenase ALOX12 (Homo sapiens) (UniProt P18054).
T3 sequence (whole entry): T1 sequence (P18054 whole entry)
The experiment in a line: Inhibition of human 12-hLO at 10 uM by MI assay. The gist of the method:
as §2

Assay [5] concerns the target T3, Polyunsaturated fatty acid lipoxygenase ALOX12 (Homo sapiens). The assay is described as follows: Inhibition of human 12-hLO at 40 uM by HTP assay. The gist of the method: as §1
The target in assay [6] is T4, Polyunsaturated fatty acid lipoxygenase ALOX15 (Homo sapiens, UniProt P16050).
T4 sequence (P16050 whole entry): T2 sequence (whole entry)
The experiment in a line: Inhibition of human 15-hLO1.

The species named for assay [7] is Homo sapiens. The experiment in a line: Selectivity for 12-hLO over 15-hLO1. The procedure, abridged: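 Ratio of IC50 for 15-hLO-1 over IC50 for 12-hLO. Both come from the 234 nm conjugated-diene rate assay: 12-hLO with arachidonic acid at pH 8, 15-hLO-1 with linoleic acid at pH 7.5, 0.01% Triton X-100, 23 °C. IC50 taken from saturation-curve fits.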

In turn, `COc1c(O)cc2oc3cc(O)c(CC=C(C)C)c(O)c3c(=O)c2c1CC=C(C)C` [MANGOSTIN] returned an IC50 in assay [1] of 580 nM. Besides, the inhibition in assay [2] came to 12%; in assay [3], 36%; in assay [4] it was 100%; in assay [5] it was 47%.

`O=C(O)c1cc(C(=O)C(=O)c2cc(C(=O)O)c(O)c3ccccc23)c2ccccc2c1O` had an IC50 in assay [1] of 150 nM. Also, the inhibition in assay [2] stood at 0%; in assay [3] it was 0%; in assay [4], 88%; in assay [5] it was 46%.

For `Oc1c(Cl)cc(C(c2cc(Cl)c(O)c(Cl)c2)C(c2cc(Cl)c(O)c(Cl)c2)c2cc(Cl)c(O)c(Cl)c2)cc1Cl`, the IC50 in assay [1] was determined as 210 nM. In addition, the inhibition in assay [2] is 37%; in assay [3] it was 36%; in assay [4] it was 100%; in assay [5], 70%.

In assay [1], `C[C@H](c1nccs1)N(C)C(=O)[C@H](C[C@H](C)C(Cl)(Cl)Cl)NC(=O)C[C@H](C)C(Cl)(Cl)Cl` [NEODYSIDENIN] showed an IC50 above 100000 nM and a Ki of 17 µM.

Regarding `Oc1cccc2ccc(SSc3ccc4cccc(O)c4n3)nc12`, the inhibition in assay [2] came out at 39%; in assay [3], 0%; in assay [4] it was 0%; in assay [5], 71%.

As to `C[C@H](NC(=O)[C@H](C[C@H](C)C(Cl)(Cl)Cl)N(C)C(=O)C[C@H](C)C(Cl)(Cl)Cl)c1nccs1` [DYSIDENIN], the results for the Ki in assay [1] and in assay [6] were 9 µM and 8 µM, respectively. Also, the Ratio Ki in assay [7] came out at 1.
